Compound activity: PubChem, The Scripps Research Institute Molecular Screening Center
Most compounds without a hit are left out; they make up all but 3.2% or so of the library.
PRMT1 FP inh: PRMT1 methyltransferase inhibitors, primary screen, biochemical, fluorescence polarization. Protein arginine N-methyltransferase 1 (Homo sapiens), Q99873. recombinant PRMT1, activity-based probe fluorescence polarization. inhibition, % at 2.79 µM. hit rate 1.3% among 370,000;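 active = inhibition above about 21% made by adding two undisclosed values, limit read from the data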
ABHD4 inh: ABHD4 inhibitors, primary screen, biochemical, fluorescence polarization, mouse; (Lyso)-N-acylphosphatidylethanolamine lipase (Mus musculus), Q8VD66; purified mABHD4, FP-Rh probe fluorescence polarization; inhibition, % at 8.92 µM; hit rate 0.54% among 370,000; AID 720543, 2013;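 active = inhibition exceeding the mean over every tested compound plus 3 SD, cut at about 30% in these data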
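Assay system: wild-type mouse ABHD4 protein; compound: single nominal dose of 8.92 µM, 0.89% DMSO final; schedule: 45 min + 60 min at 25 °C; measured by: FP readout, ex 525 nm / em 598 nm; evaluation: % inhibition of FP-Rh probe binding versus controls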
LEDGF integ inh: blockers of LEDGF/p75-dependent integrase strand transfer – biochemical, TR-FRET, high throughput, primary screen; hit rate 0.64% among 370,000; inhibition, % at 3.7 µM; TR-FRET IN-LEDGF/p75 DNA integration, Eu/Cy5; AID 743269, 2014; HIV-1 integrase (with human LEDGF/p75);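 active = inhibition above the screen-wide mean plus 3 SD, cut at about 13% in these data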;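 also: signal is the Cy5 over europium emission ratio at 671 and 618 nm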
DAGLB inh: DAGLB lipase inhibitors, primary screen, biochemical, fluorescence, HTS; Diacylglycerol lipase-beta (Homo sapiens), Q8NCG7; HEK293T DAGLB membrane lysate, EnzChek fluorogenic substrate; inhibition, % at 5.17 µM; hit rate 0.059% among 340,000; in the data active = inhibition above about 34%
Target sequence (Q8NCG7 whole entry, looked up): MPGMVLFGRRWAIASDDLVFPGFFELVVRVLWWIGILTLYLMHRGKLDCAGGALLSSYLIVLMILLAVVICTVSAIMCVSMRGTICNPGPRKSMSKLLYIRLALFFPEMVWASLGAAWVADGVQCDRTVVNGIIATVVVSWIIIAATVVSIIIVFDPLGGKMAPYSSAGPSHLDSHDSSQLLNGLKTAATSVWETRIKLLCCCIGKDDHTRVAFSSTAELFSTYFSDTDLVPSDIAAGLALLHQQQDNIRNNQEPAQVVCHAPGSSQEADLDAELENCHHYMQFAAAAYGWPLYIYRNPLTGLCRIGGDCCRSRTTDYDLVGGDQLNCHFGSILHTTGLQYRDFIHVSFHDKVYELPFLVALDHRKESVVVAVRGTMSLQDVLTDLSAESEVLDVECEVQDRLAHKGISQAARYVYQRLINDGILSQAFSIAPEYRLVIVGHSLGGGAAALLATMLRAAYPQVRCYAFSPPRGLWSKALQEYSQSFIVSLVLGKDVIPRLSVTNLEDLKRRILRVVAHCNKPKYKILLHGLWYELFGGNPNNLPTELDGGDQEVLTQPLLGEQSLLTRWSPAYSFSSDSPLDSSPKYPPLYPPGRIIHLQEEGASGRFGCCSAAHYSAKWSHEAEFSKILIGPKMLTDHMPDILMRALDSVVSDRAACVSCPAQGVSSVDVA
HTRA1 inh: HTRA1 serine protease inhibitors, primary screen, biochemical, fluorescence polarization, HTS. hit rate 0.5% among 340,000. recombinant HTRA1, FP-rhodamine activity-based probe. Q92743. inhibition, % at 5.96 µM; in the data active = inhibition above about 36%
rCAG RNA binder: binders of r(CAG) RNA repeats, primary screen, biochemical, fluorescence; r(CAG) RNA repeat, TO-PRO-1 dye displacement fluorescence; inhibition, % at 3 µM; hit rate 1.3% among 370,000; AID 651821, 2012;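 active = inhibition above the plate cutoff, the mean of all test compounds on that plate plus 3 SD, cut at about 35% in these data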;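 also: higher means more dye released from RNA so lower well fluorescence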
PRMT1 confirm: PRMT1 methyltransferase inhibitors, confirmation, biochemical, fluorescence polarization, triplicate; inhibition, % at 2.79 µM; hit rate 42% among 3,300; AID 687036, 2013; recombinant His-PRMT1, activity-based probe fluorescence polarization; shares compounds with PRMT1 FP inh;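 active = mean inhibition across replicates above the hit cutoff derived for the earlier primary screen, cut at about 22% in these data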
Of the large screens only hits and unclear results are named; the others gave an inactive call (follow-up assays come after a bar, where shown); ! = a repeat was not active.

O=C(CCCN1C(=O)/C(=C\c2ccccc2)SC1=S)Nc1ccc(C(=O)O)cc1	none
COc1ccc(N2C(=O)CC(Sc3ncn[nH]3)C2=O)c(OC)c1 (configuration not stated)	PRMT1 FP inh 89 | PRMT1 confirm 36
O=C(CNC(=O)c1cccs1)NCC(=O)OCC(=O)c1ccc([N+](=O)[O-])cc1	PRMT1 FP inh 70 | PRMT1 confirm 41
NC(=O)COC(=O)c1cc(-c2ccco2)nc2ccccc12	PRMT1 FP inh 28 | PRMT1 confirm inactive
Fc1cccc(NC(=S)NNc2ccccc2)c1	none
c1csc(-c2nc3ccccc3s2)c1	PRMT1 FP inh 33 | PRMT1 confirm 34
CC(C)CSc1n[nH]c(=S)s1	none
CC1(C)CC(=O)C(C=Nc2cccnc2/N=C/C2=C(O)CC(C)(C)CC2=O)=C(O)C1	PRMT1 FP inh 25.4 | PRMT1 confirm inactive
COc1cccc(N(CC(=O)NCCSc2ccccc2)S(C)(=O)=O)c1	none
CCCCN(CCCC)Cc1ccc(C(=O)NNC(=O)Nc2ccc(F)cc2)o1	none
CC1=CC(C)(C)NC(=S)N1c1ccc(C)c(C)c1	none
COC(=O)[C@@H](N)CS	PRMT1 FP inh 48.6 | PRMT1 confirm 74.6
CC1CCN(c2nc(-c3ccco3)c3c(c2C#N)CC(C)(C)OC3)CC1	PRMT1 FP inh 28 | PRMT1 confirm 24
Cc1noc(NS(=O)(=O)c2ccc(NC(=O)CS(=O)(=O)c3ccccc3)cc2)c1C	none
CC1CCN(Cc2c(O)ccc3c2O/C(=C\c2ccco2)C3=O)CC1	none (no result: PRMT1 FP inh, ABHD4 inh, LEDGF integ inh, rCAG RNA binder)
COc1ccc(CCN2C(=O)CC(NCCc3ccc(S(N)(=O)=O)cc3)C2=O)cc1OC (configuration not stated)	PRMT1 FP inh 41.5 | PRMT1 confirm inactive
N#Cc1ccccc1NC(=O)CSC1=Nc2ccccc2C2CC=NN12 (configuration not stated)	PRMT1 FP inh 25.3 | PRMT1 confirm 55.8
CCCCSc1nc(SCC(=O)NCc2ccco2)c2c3c(sc2n1)COC(C)(CC)C3 (configuration not stated)	none
C/C(=N\NC(=S)NCCc1ccccc1)c1cccs1	PRMT1 FP inh 29 | PRMT1 confirm inactive
Nc1ccc2c3c(cccc13)CC2	PRMT1 FP inh 66 | PRMT1 confirm inactive
CCCCOCC1CN(CCCC)S(=O)(=O)c2c(F)cccc2O1 (configuration not stated)	none (no result: DAGLB inh, HTRA1 inh)
O=C(c1ccco1)N1CCN(Cc2cccnc2)CC1	none
Cc1ccc(-n2ccnc(SCC(=O)NC3CCCCC3)c2=O)cc1F	PRMT1 FP inh 26 | PRMT1 confirm inactive
COc1ccc(-c2csc(NC3=NCCCCC3)n2)cc1	none
Cc1ccccc1-c1nc2ccccc2c(=O)n1/N=C/c1ccccc1[N+](=O)[O-]	PRMT1 FP inh 31 | PRMT1 confirm inactive
COc1ccc(OC)c(NC(=S)NN2CCN(C)CC2)c1	none
O=C1COc2ccc(C(=O)COC(=O)/C=C/c3ccc(Br)o3)cc2N1	PRMT1 FP inh 37.4, LEDGF integ inh 24.1 | PRMT1 confirm inactive
Cc1cccc(C)c1NC(=O)COC(=O)c1cc(S(=O)(=O)Nc2ccc(Cl)cc2)ccc1O	none
N#CC1=C(N)C(C#N)(C#N)[C@H](c2c(F)cccc2F)[C@H]2CC3(CC=C12)OCCO3	PRMT1 FP inh 25.6 | PRMT1 confirm inactive
Cc1cccc(-c2nnc(SCC(=O)Nc3ccc(-c4nc5ccc(C)cc5s4)cc3)n2Cc2ccco2)c1	PRMT1 FP inh 41 (no result: DAGLB inh, HTRA1 inh) | PRMT1 confirm inactive
CCOc1ccc(-n2ccnc(SCC(=O)Nc3ccc(OC)cc3OC)c2=O)cc1	PRMT1 FP inh 27 | PRMT1 confirm 27
Cc1nc2sc(C(c3ccco3)N3CCN(c4ccc(F)cc4)CC3)c(O)n2n1 (configuration not stated)	PRMT1 FP inh 25 | PRMT1 confirm inactive
Cc1ccc(CNS(=O)(=O)c2cc(F)ccc2CN2C(=O)c3cccnc3C2=O)o1	PRMT1 FP inh 25 | PRMT1 confirm inactive
COc1ccccc1NC(=O)c1c(NC(=O)CCC(=O)O)sc2c1CCCCC2	PRMT1 FP inh 32 | PRMT1 confirm inactive
Cc1nnc(SCC2=C(C(=O)O)N3C(=O)C(NC(=O)Cn4ncc(Cl)c4C)C3SC2)s1 (configuration not stated)	PRMT1 FP inh 50 | PRMT1 confirm 37
CCc1ccc(-c2cn(C3CCCCC3)c(=S)[nH]2)cc1	PRMT1 FP inh 29.1 | PRMT1 confirm inactive
CC1CCC(NC(=O)Cn2c3c(c(-c4ccccc4Cl)cc2=O)CCC3)CC1 (configuration not stated)	none
CCCN(Cc1cc2cc(OC)ccc2[nH]c1=O)C(=O)c1ccco1	none
c1ccc2sc(-c3ccncc3)nc2c1	none
NS(=O)(=O)c1ccc(N/C=C\C(=O)c2ccc(F)cc2)cc1	none
COc1cccc(C(=O)Nc2ccc(S(=O)(=O)Nc3onc(C)c3C)cc2)c1	none
Cc1[nH]n(-c2ccccc2)c(=S)c1C=Nc1ccc([N+](=O)[O-])cc1	PRMT1 FP inh 87.1 | PRMT1 confirm 96.1
c1ccc(-c2csc(NNC3=NCCCCC3)n2)cc1	PRMT1 FP inh 67 | PRMT1 confirm inactive
Cn1c(=O)n(C)c2cc(NC(=O)CCc3ccccc3)c(Br)cc21	none
O=C(CCN1CCc2ccccc2CC1)c1ccc2c(c1)OCCO2	PRMT1 FP inh 40.3 | PRMT1 confirm 29.2
Nc1nonc1-n1nnc(C(=O)N/N=C/c2ccncc2)c1-c1ccccc1	none
C=CCn1c(SCC(=O)O)nnc1-c1cccc(Cl)c1	none
Cc1nnc(SCC2=C(C(=O)O)N3C(=O)C(NC(=O)c4cccc(F)c4F)C3SC2)s1 (configuration not stated)	PRMT1 FP inh 59 | PRMT1 confirm 29
S=C(NC1CCCC1)NC1CC1	none
C(=C\c1ccccc1)/CN1CCN(C(c2cccs2)c2nnnn2C2CCCC2)CC1 (configuration not stated)	none (no result: DAGLB inh, HTRA1 inh)
C/C(=N\NC(N)=O)c1c(F)cccc1F	none
